Measured values from different studies.

Compound	host	sample	route	dose	notes	quantity	result
CCc1cc(OC)c2nccc(N3CCc4c(cc(Cn5ccnc5)cc4-c4cn(C)nc4C(F)(F)F)C3=O)c2c1	male CD-1 mouse	plasma	intravenous	3 mg/kg		AUC(0-inf)	3.33 µg·h/mL
CC[C@H](C)[C@@H]1NC(=O)[C@@](C)(NC(=O)[C@H](CCCNC(=N)N)NC(=O)[C@H](CC(C)C)NC(=O)[C@@H](NC(=O)[C@H](CCC(N)=O)NC(=O)[C@H](CC(C)C)NC(C)=O)[C@@H](C)O)CCCC=CCCC[C@@](C)(C(=O)N[C@@H](CC(C)C)C(=O)N[C@@H](Cc2ccc3ccccc3c2)C(N)=O)NC(=O)[C@H](CCCNC(=N)N)NC(=O)[C@H](CCC(N)=O)NC1=O	male BALB/c mouse	plasma	intravenous	5 mg/kg		AUC(0-inf)	126 µg·h/mL
CC(C)(O)c1cn(-c2ccc(-c3cccc(S(C)(=O)=O)c3)cc2)c(C(C)(C)c2ccccc2Cl)n1	male C57BL/6 mouse	serum	oral	10 mg/kg		AUC	57 µM·h
Cc1noc([C@H](Cc2c[nH]cn2)NC(=O)CN(CCCc2ccccc2)CC(=O)O)n1	male C57BL/6 mouse	plasma	intraperitoneal	30 mg/kg		AUC	1.9 µg·h/mL
OC[C@H]1O[C@@H](c2ccc(Cl)c(Cc3ccc(O[C@H]4CCOC4)cc3)c2)[C@H](O)[C@@H](O)[C@@H]1O	CD-1 mouse	plasma	oral	10 mg/kg		AUC	0.741 µg·h/mL
CC(C)(O)c1cn(-c2ccc(-c3ccc(CO)c(S(C)(=O)=O)c3)cc2)c(Cc2ccccc2Cl)n1	male C57BL/6 mouse	serum	oral	10 mg/kg		AUC	13 µM·h
NC[C@@H]1O[C@H](O[C@H]2[C@@H](O)[C@H](O[C@@H]3[C@@H](O)[C@H](N)C[C@H](N)[C@H]3O[C@H]3O[C@H](CO)[C@@H](O)[C@H](O)[C@H]3N)O[C@@H]2CO)[C@H](N)[C@@H](O)[C@@H]1O	male BALB/c mouse	plasma	oral	500 mg/kg		AUC	3.4 µg·h/mL
Cc1nc(-c2cnc(NC(C)C)n(C)c2=O)ccc1Oc1ccnc(-c2cnn(C)c2)c1	female mouse	plasma	oral	30 mg/kg	single dose	AUC(0-inf)	285 µg·h/mL
COc1ccc(C(O)COc2ccc(-c3csc(-c4ccc(OCC(O)c5ccc(OC)c(OC)c5)cc4)n3)cc2)cc1OC (stereo not drawn)	C57BL/6 mouse	plasma	oral	30 mg/kg		AUC(0-t)	34 µg·h/mL
C=CC(=O)N1CC2CC(n3nc(-c4ccc(C(=O)Nc5ccccn5)cc4)c4c(N)ncnc43)CC2C1 (stereo not drawn)	SCID mouse	plasma	oral	1 mg/kg		AUC(0-t)	0.175 µg·h/mL
CNC(=O)[C@H](Cc1c[nH]cn1)NC(=O)CN(CCCc1ccccc1)CC(=O)OC	male C57BL/6 mouse	plasma	intraperitoneal	30 mg/kg		AUC	1 µg·h/mL
COc1ccc2nccc(N3CCc4c(cc(Cn5ccnc5)cc4-c4cn(C)nc4C(F)(F)F)C3=O)c2c1	male CD-1 mouse	plasma	intravenous	3 mg/kg		AUC(0-t)	1.84 µg·h/mL
CC(C)(C)c1ccc(O)c(CN(Cc2cc(C(C)(C)C)ccc2O)C2CCC(NC(N)=O)CC2)c1 (stereo not drawn)	male C57BL/6 mouse	plasma	oral	10 mg/kg	single dose	AUC(0-inf)	6.62 µg·h/mL
Cc1ccc2cncc(N3CCc4c(cc(Cn5ccnc5)cc4-c4cn(C)nc4C(F)(F)F)C3=O)c2c1	male CD-1 mouse	plasma	oral	50 mg/kg		AUC(0-inf)	36.3 µg·h/mL
CC(C)Oc1c(NC(=O)c2ccc(NC(=O)[C@H](CC(N)=O)NC(=O)c3ccc(NC(=O)c4ccc(C#N)cc4)cc3)cc2)ccc(C(=O)Nc2ccc(C(=O)O)cc2)c1O	male CD-1 mouse	plasma	subcutaneous	5 mg/kg	single dose	AUC	0.517 µg·h/mL
